Structures are written as SMILES. Activity calls are given as the source filed them.

Results on five compounds are retold here after ChEMBL document CHEMBL3352635 (Bioorg Med Chem Lett, 2014).

A short description of data set [1]: Metabolic stability in simulated gastric fluid assessed as compound remaining at pH 1.2 after 30 mins by HPLC analysis. Particulars: read-out: Stability. The format is ADME. In short, it runs like this:
(§1)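 Compounds incubated at 37 °C in simulated gastric fluid (pH 1.2), simulated intestinal fluid (pH 6.8) or 100% human plasma for up to 180 min. […] Half-life estimated from the decay.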

For data set [2], the system named is Rattus norvegicus. The data set is described as follows: Antiinflammatory activity in Sprague-Dawley rat assessed as plasma nitrate/nitrite at 41.60 mg/kg, po after 2 hrs. Format: functional. Particulars: dose 41.6 mg/kg. In short, it runs like this: (§2)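 Sprague–Dawley rats given compounds orally, with vehicle-dosed controls. […] Plasma nitrate/nitrite (NOx) measured by the Griess method as an indirect measure of NO released, over 8 h (sampling included 1, 2, 4 and 6 h). Plasma nitrate/nitrite AUC in µM*h.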

A short description of data set [3]: Stability of the compound assessed as compound remaining at 50 degC after 25 days. Format: physicochemical. The following applies: read-out: Drug metabolism. The method, boiled down:
(§3)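 Solid-state storage stability at room temperature and at 50 °C, followed for up to 1 month (25 days for one compound). Remaining compound measured, along with the amounts of parent drug and salicylic acid generated.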

A short description of data set [4]: Stability of the compound assessed as compound remaining at RT after 25 days. Particulars: read-out: Drug metabolism. Format: physicochemical. The method, boiled down: as §3
Data set [5] can be described thus: Metabolic stability in simulated gastric fluid assessed as compound remaining at pH 1.2 after 15 mins by HPLC analysis. Format: ADME. Particulars: read-out: Stability. In short, it runs like this: as §1
Data set [6] is described as follows: Half life in simulated gastric fluid at pH 1.2 by HPLC analysis. Format: ADME. In short, it runs like this: as §1
Data set [7] has as its system Rattus norvegicus. The data set is described as follows: Toxicity in rat assessed as gastric lesion and ulcer area at 138.67 mg/kg, po after 5 hrs. The format is organism-based, Stomach. On the set-up: dose 138.67 mg/kg, route oral. Particulars: in vivo.
Data set [8] can be described thus: Metabolic stability in simulated gastric fluid assessed as compound remaining at pH 1.2 after 60 mins by HPLC analysis. Format: ADME. Particulars: read-out: Stability. In short, it runs like this: as §1
The subject of data set [9] is Rattus norvegicus. The data set is described as follows: Antiinflammatory activity in Sprague-Dawley rat assessed as plasma nitrate/nitrite AUC at 41.60 mg/kg, po by Griess assay (reference value: 371.1 uM.h). The format is functional, organism-based. On the set-up: dose 41.6 mg/kg. The method, boiled down:
as §2
A general note: Griess reagent forms a coloured azo dye with nitrite.

In data set [10] the test system is Rattus norvegicus. The data set is described as follows: Antiinflammatory activity in Sprague-Dawley rat assessed as plasma nitrate/nitrite at 41.60 mg/kg, po after 1 hr. Format: functional. The following applies: dose 41.6 mg/kg. The method, boiled down:
as §2

Data set [11] can be described thus: Metabolic stability in simulated gastric fluid assessed as compound remaining at pH 1.2 after 5 mins by HPLC analysis. Format: ADME. The following applies: read-out: Stability. The method, boiled down: as §1
Data set [12] is described as follows: Metabolic stability in simulated gastric fluid assessed as compound remaining at pH 1.2 after 10 mins by HPLC analysis. The format is ADME. Particulars: read-out: Stability. The method, boiled down: as §1
The nature of data set [13]: Stability of the compound assessed as compound remaining at RT measured immediately. The format is physicochemical. Particulars: read-out: Stability. The method, boiled down:
as §3

The subject of data set [14] is Rattus norvegicus. The data set is described as follows: Antiinflammatory activity in Sprague-Dawley rat assessed as plasma nitrate/nitrite at 41.60 mg/kg, po after 4 hrs. Format: functional, organism-based. On the set-up: dose 41.6 mg/kg. In short, it runs like this:
as §2

The nature of data set [15]: Metabolic stability in simulated gastric fluid assessed as compound remaining at pH 1.2 measured immediately by HPLC analysis. Particulars: read-out: Stability. The format is ADME. The method, boiled down:
as §1

Data set [16] is described as follows: Stability of the compound assessed as compound remaining at 50 degC measured immediately. The format is physicochemical. Particulars: read-out: Stability. In short, it runs like this:
as §3

Data set [17] deals with Rattus norvegicus. Put plainly: Antiinflammatory activity in Sprague-Dawley rat assessed as plasma nitrate/nitrite at 41.60 mg/kg, po after 6 hrs relative to control. The format is functional, organism-based. On the set-up: dose 41.6 mg/kg. In short, it runs like this:
as §2

Data set [18] can be described thus: Metabolic stability in simulated gastric fluid assessed as chlorambucil level. The format is ADME, tissue-based, Stomach. The following applies: simulated gi fluid.
Data set [19] can be described thus: Metabolic stability in simulated gastric fluid assessed as compound remaining at pH 1.2 after 120 mins by HPLC analysis. Format: ADME. Particulars: read-out: Stability. In short, it runs like this:
as §1

Data set [20] can be described thus: Metabolic stability in simulated gastric fluid assessed as compound remaining at pH 1.2 after 180 mins by HPLC analysis. Format: ADME. Particulars: read-out: Stability. The method, boiled down:
as §1

Data set [21] is described as follows: in vivo. The following applies: Sprague-Dawley, rat, po, 10 mg/kg.
The nature of data set [22]: in vivo. The following applies: Sprague-Dawley, rat, plasma, po, 10 mg/kg.
Data set [23] in a line: in vivo. Particulars: Sprague-Dawley, rat, plasma, po, 10 mg/kg. The source holds these as a separate data set.
Data set [24] in a line: in vivo. Particulars: Sprague-Dawley, rat, plasma, po, 10 mg/kg. The source holds these as a separate data set.
A short description of data set [25]: in vivo. Particulars: Sprague-Dawley, rat, po, 10 mg/kg. The source holds these as a separate data set.
A short description of data set [26]: AUC in Sprague-Dawley rat at 44.83 mg/kg, po. Particulars: plasma. The format is ADME, organism-based. On the set-up: dose 44.83 mg/kg, route oral. In short, it runs like this:
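Plasma parent-drug concentration followed over time up to 8 h. AUC in µg*h/mL from the concentration–time profile. Cmax and Tmax taken from the profile.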

For `COc1ccc2cc([C@H](C)C(=O)OC(C)O[N+](=O)[O-])ccc2c1` (stereo partly drawn), the remaining at 0.5 h in [1] is 33%. Moreover, the Activity was found to be 120 µM in data set [2], 39 mm2 in data set [7] and 150 µM in [10]. Besides, the remaining at 600 h was 99% in data set [3] and 98.9% in data set [4]. Further, the remaining at 0.25 h in [5] is 65%. In addition, the half-life (commonly the time needed for the level to fall by half in the phase considered) in data set [6] is less than 30 min. Besides, the remaining at 1 h in data set [8] was 0%. Besides, in [9], the AUC was found to be 687 µM·h. The remaining at 5 min in data set [11] is 85%. The remaining at 10 min in [12] was 75%. The remaining at 0 days in data set [13] and in data set [16] was 99.1% in each case. The outcome in [14] and in [17] was inactive. Further, in data set [15], the remaining at 0 min was 100%.
For the compound `CC(OC(=O)CCCc1ccc(N(CCCl)CCCl)cc1)O[N+](=O)[O-]` (stereo not drawn), the t1/2 in data set [18] was less than 5 min.
Turning to `CCCCC(OC(=O)[C@@H](C)c1ccc2cc(OC)ccc2c1)O[N+](=O)[O-]` (stereo partly drawn), the remaining at 0.5 h in data set [1] is 87%. Moreover, the remaining at 0.25 h in [5] is 87%. Also, in data set [6], the half-life was more than 180 min. Further, the remaining at 1 h in [8] is 87%. Besides, the remaining at 5 min in [11] is 98%. Besides, the remaining at 10 min in data set [12] was 96%. For the same compound, in data set [15], the remaining at 0 min is 100%. The remaining at 2 h in data set [19] was 80%. Besides, the remaining at 3 h in [20] is 71%.
Regarding `COc1ccc2cc([C@H](C)C(=O)O)ccc2c1` [NAPROXEN], the concentration in [21] peaked (Cmax at 0.25 h) at 55000 ng/mL. The highest concentration (Cmax) – broadly, the highest concentration seen after dosing – at 8 h in [22] is less than 15000 ng/mL. The compound also gave a peak concentration (Cmax) at 2 h in data set [23] of more than 30000 ng/mL. This compound also yielded a Cmax at 4 h in data set [24] of more than 20000 ng/mL. Further, in data set [25], the Tmax (commonly the time from dosing to the highest level) is 15 min.
As for `CCCC(OC(=O)c1ccccc1OC(C)=O)O[N+](=O)[O-]` (stereo not drawn), the AUC in [26] worked out at 73500 ng·h/mL.
